ABHD5-PLIN5 inh – ABHD5-PLIN5 protein interaction inhibition. hit rate 0.78% among 360,000. inhibition, % at 4 µM. Q00G26+Q8WTS1. AID 602281. Split G. princeps luciferase complementation, luminescence, 4 h;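 active = inhibition above the mean inhibition across every tested compound plus 3 SD, cut at about 22% in these data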;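 note: 0% = DMSO only wells and the 100% control is not disclosed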
Target sequence (Q00G26 whole entry, looked up): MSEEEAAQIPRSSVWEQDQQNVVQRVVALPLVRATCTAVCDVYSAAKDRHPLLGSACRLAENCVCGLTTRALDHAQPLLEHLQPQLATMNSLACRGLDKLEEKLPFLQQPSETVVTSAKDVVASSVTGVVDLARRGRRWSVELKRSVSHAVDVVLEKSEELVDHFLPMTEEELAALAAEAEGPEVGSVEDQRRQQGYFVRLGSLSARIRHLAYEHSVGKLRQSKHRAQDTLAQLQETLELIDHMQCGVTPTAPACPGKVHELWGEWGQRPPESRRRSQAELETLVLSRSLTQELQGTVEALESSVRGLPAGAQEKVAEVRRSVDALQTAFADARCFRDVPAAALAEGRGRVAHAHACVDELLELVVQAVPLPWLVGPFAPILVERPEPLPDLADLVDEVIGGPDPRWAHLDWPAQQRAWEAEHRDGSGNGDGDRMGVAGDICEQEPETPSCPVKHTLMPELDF
Target sequence (Q8WTS1 whole entry, looked up): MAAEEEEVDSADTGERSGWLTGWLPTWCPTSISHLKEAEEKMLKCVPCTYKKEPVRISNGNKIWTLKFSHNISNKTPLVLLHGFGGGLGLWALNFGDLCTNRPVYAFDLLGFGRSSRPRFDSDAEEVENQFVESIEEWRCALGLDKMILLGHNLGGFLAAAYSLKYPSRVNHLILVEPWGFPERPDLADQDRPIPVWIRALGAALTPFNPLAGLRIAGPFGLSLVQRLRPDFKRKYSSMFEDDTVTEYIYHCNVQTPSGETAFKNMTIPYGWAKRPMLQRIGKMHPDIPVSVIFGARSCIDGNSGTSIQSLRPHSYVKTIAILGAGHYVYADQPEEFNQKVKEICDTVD
Granule exo inh – lytic granule exocytosis inhibition | inhibition, % at 10 µM | AID 651702 | hit rate 0.66% among 360,000 | TALL-104 LAMP-1 surface exposure, flow cytometry; cells stimulated with thapsigargin and PMA;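 active = inhibition above about 55%, limit read from the data; inconclusive = no clear call, values can overlap the other calls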
PfG6PD inh – PfG6PD (Plasmodium falciparum) enzyme inhibition; inhibition, % at 20 µM; PfGluPho enzyme, NADPH resazurin-diaphorase fluorescence; AID 504690; hit rate 0.78% among 350,000;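 active = inhibition reaching at least a set limit at 20 µM in the primary screen, cut at about 59% in these data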;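 note: 0% = DMSO wells with substrate and 100% = DMSO wells lacking glucose-6-phosphate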
HKDC1 inh – blocks human hexokinase HKDC1 activity. Q2TB90. recombinant HKDC1, G6PDH/diaphorase resazurin coupled fluorescence. inhibition, % at 20 µM. hit rate 0.16% among 340,000. AID 493160;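 active = inhibition above about 35% when tested at 20 µM, limit read from the data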;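 note: plate controls were DMSO wells with enzyme for no effect and DMSO wells lacking enzyme for full effect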
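Assay system: recombinant HKDC1 hexokinase; detection: coupled resazurin fluorescence, excitation 525 nm, emission 613 nm; benchmarks: DMSO-plus-enzyme-mix negative control, buffer-substituted positive control; compound dosing: single 20 µM dose; schedule: 90 min at room temperature in dark; also added: glucose plus 1 mM ATP as hexokinase substrates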
* = called active by the depositor; i = inactive; ? = inconclusive; nt = not tested or not shown. Sampled rows, rich in hits. Any-hit rate of the full collection: about 2.2%.

SMILES	ABHD5-PLIN5 inh	Granule exo inh	PfG6PD inh	HKDC1 inh
Cc1cc(C)c(S(=O)(=O)/N=C2/C=C(Sc3ncn[nH]3)C(=O)c3ccccc32)cc1C	18.2	97.9*	109.3*	63.7*
CCN(CCn1cccn1)C(=O)c1cc(COc2cc(C)ccc2C)on1	2.8	-0.8	-4.0	-4.9
C/C(CC(=O)Nc1cccc(Cl)c1Cl)=N\NC(=O)c1ccccc1N	8.7	-1.4	17.9	-5.2
Cc1ccccc1CN1C(=O)[C@H]2Cc3c([nH]c4ccccc34)C(C)(C)N2C1=O	1.7	6.3	3.7	-0.7
CC(=O)c1ccc(NC(=O)CSc2nnc(-c3ccco3)c(-c3ccco3)n2)cc1	22.9*	-2.9	29.9	12.1
CCCOc1cc(N)ccc1C(=O)OCCN(CC)CC	-7.5	1.2	-6.6	-7.1
Cc1ccc(-c2csc(NC(=O)c3cccc(N4C(=O)CCC4=O)c3)n2)o1	22.2*	1.7	27.1	1.0
COC(=O)C1=C(C)NC(C)=C(C(=O)OC)C1c1ccccc1[N+](=O)[O-]	i	39.4	74.7*	-6.0
C#CCOCCOCCOCCNc1nc(N2CCN(C(=O)[C@H](Cc3cc4ccccc4[nH]3)n3cc([C@@H](N)CC(C)C)nn3)CC2)nc(N2CCN(C(=O)[C@H](Cc3cc4ccccc4[nH]3)n3cc([C@@H](N)CC(C)C)nn3)CC2)n1	50.8*	3.0	43.6	15.6
N#Cc1ccccc1S(=O)(=O)N1CCN(C(=O)[C@@H]2CCCN2C(=O)c2cccs2)CC1	-6.9	-10.8	2.4	-4.3
CN(C)S(=O)(=O)c1ccc(-c2csc(N/N=C/c3ccc(O)cc3)n2)cc1	10.7	100.9*	39.2	0.5
CCOc1ccc(C(C)=O)cc1CSc1nc2nc(C)cc(C)n2n1	2.3	-3.9	-11.9	-8.6
CC(/C=C/c1ccc(O)cc1)=NNc1ccccc1	-5.1	59.0*	-3.7	-2.3
COCCCNC(=O)CC1C(=O)N(Cc2ccccc2)C(C)c2nc3ccccc3n21 (configuration not stated)	2.8	-0.9	-7.3	-8.5
Cc1ccc(C2=CC(c3ccccc3)n3ncnc3N2)cc1 (configuration not stated)	-3.8	67.9*	3.3	-0.2
CCOc1ccc(C(=O)CC(C(=O)O)N2CCCCC2)cc1 (configuration not stated)	84.8*	1.0	8.8	7.4
CCN(CC)CCN(C(=O)c1ccc(S(=O)(=O)N(C)C2CCCCC2)cc1)c1nc2c(C)cccc2s1	-8.7	1.2	1.7	2.5
CC(C)c1nc2c(c(=O)c3ccccc3n2C)c(=O)n1-c1ccc(F)cc1	4.2	-4.9	9.3	12.6
Cc1c(C)c(C)c2[nH]c(-c3ccc4c(c3)OCO4)nc2c1C	4.4	61.4*	51.3	1.9
O=[N+]([O-])/C=C/c1c(OCc2ccccc2)ccc2ccccc12	83.9*	77.9*	nt	nt
Cn1c(C2=C(O)CN(Cc3ccccc3)C2=N)nc2ccccc21	3.2	3.4	8.0	-6.9
COc1ccc(C(=O)N/N=C/c2cccnc2)cc1	-5.8	2.4	2.0	-5.8
S=C(Nc1cccc(Cl)c1)Nc1cccc2cnccc12	-44.0	?	95.4*	18.2
COc1ccc(-n2c(SCC(=O)C(C)(C)C)nc3c(sc(=S)n3-c3ccccc3)c2=O)c(OC)c1	0.1	-19.4	78.2*	-13.9
CN(C)c1ccc(C(=O)N2CCN(C(=O)C3CCCO3)CC2)cc1 (configuration not stated)	2.8	-3.5	-7.7	-4.7
SMILES	ABHD5-PLIN5 inh	Granule exo inh	PfG6PD inh	HKDC1 inh
CCCCNC(=O)CS(=O)Cc1nc(-c2cccc(C)c2)oc1C (configuration not stated)	-4.2	-10.3	-0.1	-6.1
CN(C)CCCNc1cc(C(C)(C)C)nc2c(-c3ccc(Cl)cc3)cnn12	8.4	65.4*	24.5	2.4
Cc1cc(C)c2nc(NNC(=O)c3ccc(S(=O)(=O)N4CCc5ccccc5C4)cc3)sc2c1	29.9*	-1.7	-19.1	-24.2
Cc1cc(C)c(/C=N/NC(=O)c2nnn(-c3nonc3N)c2CN2CCC(C)CC2)c(C)c1	4.8	81.9*	23.2	-0.9
CN(C)c1c([N+](=O)[O-])cc(N2C(=O)C=CC2=O)cc1[N+](=O)[O-]	7.4	9.1	103.2*	0.1
COc1ccc(OC)c(C(C[N+](=O)[O-])c2c(C)cc3ccccn23)c1 (configuration not stated)	15.2	75.1*	24.1	-3.2
NS(=O)(=O)c1cccc(NC(=O)COC(=O)Cn2cc(C(F)(F)F)ccc2=O)c1	-2.3	-0.8	2.7	-3.7
CCC(/C=C1\Sc2ccc(OC)cc2N1CCO)=C\c1sc2ccc(OC)cc2[n+]1CCO	43.4*	-4.2	53.6	21.7
CC(C(=O)Nc1ccc([N+](=O)[O-])cc1Cl)N1CCN(S(=O)(=O)c2cccs2)CC1 (configuration not stated)	5.8	0.1	12.0	0.8
CC(C)C(=O)Nc1nnc(CSCc2ccccc2F)s1	-7.3	-2.5	1.4	-0.8
N#Cc1cc2ccccc2nc1SCC(=O)NC1CC1	9.3	2.3	-2.0	-2.0
COC(=O)[C@@H](Cc1ccccc1)NC(=O)Cn1cnc2c(SC)nc(N)nc21	8.5	5.2	10.5	-0.8

Source: PubChem (several laboratories)
